# Results pooled from the literature.
# Target: Tyrosine-protein kinase FRK (FRK, Homo sapiens, UniProt P42685)
Structure (SMILES),assay,conditions,measurement,result
Cc1ccc(C(=O)Nc2ccc(CN3CCN(C)CC3)c(C(F)(F)F)c2)cc1C#Cc1cnc2cccnn12,"enzyme activity, inhibitor",23.5 nM,remaining activity,16%
Cc1c(C(=O)O)cc(-c2ccc(C3CCNCC3)cc2)c2ccc(-c3ccc(C(F)(F)F)cc3)cc12,"cell-free assay, competition with immobilised ligand",1 µM,remaining binding,100%
CC(C)(C)c1nc(-c2cccc(NS(=O)(=O)c3c(F)cccc3F)c2F)c(-c2ccnc(N)n2)s1,"enzyme activity, inhibitor, radiometric",1 µM,remaining activity,111%
O=C1CCc2cc(Nc3cc(OC4CCOCC4)c([N+](=O)[O-])cc3Cl)ccc2N1,"cell-free assay, competition with immobilised ligand",1 µM,remaining binding,73%
CCN(CC)CCNC(=O)c1c(C)[nH]c(/C=C2\C(=O)Nc3ccc(F)cc32)c1C,"enzyme activity, inhibitor",0.3 µM,inhibition,47%
Cc1cnc(NC2CCOCC2)nc1-n1cnc(C(=O)NC(CN)c2cc(F)cc(Cl)c2)c1 (stereo not shown),"enzyme activity, inhibitor, radiometric",1 µM,remaining activity,98%
CCN(CC)c1ccc(C2=NNC(=O)CC2C)cc1[N+](=O)[O-] (stereo not shown),"enzyme activity, inhibitor",10 µM,remaining activity,83%
CC/C(=N\NC(=O)NCc1cccc(O)c1)c1ccc(O)c(C)c1O,"enzyme activity, inhibitor",0.1 µM,inhibition,0.5%
O=c1cc(-c2cccc3c2Sc2ccccc2S3)oc(N2CCOCC2)c1,"enzyme activity, inhibitor",0.5 µM,remaining activity,99.5%
CCCOc1ccc(OC)c(F)c1C(=O)c1ccc(C(=O)N[C@@H]2CNC[C@H]2NC(=O)c2ccc3[nH]ncc3c2)cc1,"enzyme activity, inhibitor",10 µM,remaining activity,96%
O=c1c2ccccc2[nH]c(=S)n1CCN1CCC(=C(c2ccc(F)cc2)c2ccc(F)cc2)CC1,"enzyme activity, inhibitor",0.5 µM,remaining activity,100%
CC1=C(C#N)[C@@H](c2ccc3[nH]nc(C)c3c2)C(C#N)=C(c2ccc(Cl)cc2)N1,"cell-free assay, competition with immobilised ligand",1 µM,remaining binding,100%
N#CCCc1ccc2c(c1)-c1[nH]c3ccc([N+](=O)[O-])cc3c1CC(=O)N2,cell-free assay,0.5 µM,remaining signal,92.7%
COc1cc2ncnc(Nc3ccc(Oc4ccccc4)c(C)c3C)c2cc1OC,"enzyme activity, inhibitor",1 µM,inhibition,20%
O=C(Nc1cnn(-c2csc(C(=O)NC3COC3)c2)c1)Nc1ccccc1Cl,"enzyme activity, inhibitor",5 µM,remaining activity,97.4%
C[C@H](NC(=O)c1cnc2n1[C@](C)(Cc1ccc(C#N)cc1)C(=O)N2c1cc(Cl)c(F)c(Cl)c1)C(=O)NC1(c2ccccn2)CC1,"cell-free assay, competition with immobilised ligand",1 µM,remaining binding,68%
CCN(CC)CCNC(=O)c1c(C)[nH]c(/C=C2\C(=O)Nc3ccc(Cl)cc32)c1C,"enzyme activity, inhibitor",0.5 µM,remaining activity,59.3%
c1nc2c(Nc3ccc4c(c3)OCCO4)nc(Nc3ccc4c(c3)OCCO4)nc2[nH]1,"enzyme activity, inhibitor",10 µM,activity vs control,22%
CCCOc1ccc([C@@H]2[C@@H](C(=O)O)[C@H](c3ccc4c(c3)OCO4)CN2CC(=O)Nc2c(CC)cccc2CC)cc1,"cell-free assay, competition with immobilised ligand",1 µM,remaining binding,89%
Cc1ccc(C(=O)NCc2ccsc2)cc1C#Cc1cn(C(C)C)c2ncnc(N)c12,"enzyme activity, inhibitor",1 µM,activity vs control,2%
COc1cc(-c2cn(C3CCc4c(F)cccc4N(CC(F)(F)F)C3=O)nn2)ccc1-n1cnc(C)c1 (stereo not shown),"cell-free assay, competition with immobilised ligand",1 µM,remaining binding,100%
Cc1sc(C(=O)NC2COC2)cc1-n1cc(NC(=O)Nc2c(F)cccc2Cl)cn1,"enzyme activity, inhibitor",10 µM,remaining activity,87.3%
